Published values gathered from unrelated publications.
1-deoxy-D-xylulose 5-phosphate reductoisomerase: 1-deoxy-D-xylulose 5-phosphate reductoisomerase (Mycobacterium tuberculosis, UniProt P9WNS1)
DPP4: Dipeptidyl peptidase 4 (DPP4, Homo sapiens, UniProt P27487)
ENAH: Protein enabled homolog (ENAH, UniProt Q8N8S7)
pknB: Serine/threonine-protein kinase PknB (pknB, Mycobacterium tuberculosis, UniProt P9WI81)

The IC50 of `CC(=O)N(O)CCC(c1ccc(-c2c(C)noc2C)cc1)P(=O)(O)O` (centres unmarked) is reported as 21.5 µM (1-deoxy-D-xylulose 5-phosphate reductoisomerase; enzyme activity, inhibitor, absorbance; pH 7.5).
For `CC(C)[C@H](N)C(=O)N1CCC[C@H]1C(=O)N[C@H](C(=O)N1CCC[C@H]1C(=O)N[C@@H](Cc1ccc(O)cc1)C(=O)O)C(C)C`, the IC50 was 80.7 µM (DPP4; enzyme activity, inhibitor, absorbance; pH 8).
The IC50 of `CC(=O)N(O)CCC(c1ccc(-c2cccc(C)c2)cc1)P(=O)(O)O` (centres unmarked) is reported as 2.4 µM (1-deoxy-D-xylulose 5-phosphate reductoisomerase; enzyme activity, inhibitor, absorbance; pH 7.5).
`CC(=O)N[C@@H](CO)C(=O)N[C@@H](Cc1ccccc1)C(=O)N[C@@H](CCC(=O)O)C(=O)N[C@@H](Cc1ccccc1Cl)C(=O)N1CCC[C@H]1C(=O)N1CCC[C@H]1C(=O)N1CCC[C@H]1C(=O)N1CCC[C@H]1C(=O)N[C@H](C(=O)N[C@@H](CCC(=O)O)C(=O)N[C@@H](CC(=O)O)C(=O)N[C@@H](CC(=O)O)C(=O)N[C@@H](CC(C)C)C(N)=O)[C@@H](C)O` has a Kd of 1.43 µM (ENAH; binding, fluorescence).
For `COc1cccc(-c2ccnc(Nc3ccc(N4CCN(C(=O)OC(C)(C)C)CC4)c(C(F)(F)F)c3)n2)c1`, the IC50 was > 20 µM (pknB; enzyme activity, inhibitor).
With `CC(=O)N(O)CCC(c1ccc(-c2ccsc2)cc1)P(=O)(O)O` (centres unmarked) the IC50 was 5.7 µM (1-deoxy-D-xylulose 5-phosphate reductoisomerase; enzyme activity, inhibitor, absorbance; pH 7.5).
For `CN1[C@H]2CC[C@@H]1[C@@H](c1cc(-c3ccccc3)no1)[C@H](OC(c1ccc(F)cc1)c1ccc(F)cc1)C2`, the Ki was 0.413 µM (Transporter (Slc6a2, Rattus norvegicus, UniProt Q63380); ligand displacement, radioligand; cell membranes).
The IC50 of `CC(C)[C@H](N)C(=O)N1CCC[C@H]1C(=O)N[C@H](C(=O)N1CCC[C@H]1C(=O)NCC(=O)O)C(C)C` is reported as 84.9 µM (DPP4; enzyme activity, inhibitor, absorbance; pH 8).
For `CC(C)(C)OC(=O)N1CCN(c2ccc(Nc3nccc(-c4ccccc4)n3)cc2C(F)(F)F)CC1`, the IC50 was > 20 µM (pknB; enzyme activity, inhibitor).
For `CC(=O)N[C@@H](CO)C(=O)N[C@@H](Cc1ccccc1)C(=O)N[C@@H](CCC(=O)O)C(=O)N[C@@H](Cc1ccccc1Cl)C(=O)N1CCC[C@H]1C(=O)N1CCC[C@H]1C(=O)N1CCC[C@H]1C(=O)N1CCC[C@H]1C(=O)O`, the Kd was 4.6 µM (ENAH; binding, fluorescence).
`CC(C)[C@H](N)C(=O)N1CCC[C@H]1C(=O)N[C@H](C(=O)N1CCC[C@H]1C(=O)N[C@H](C(=O)O)[C@@H](C)O)C(C)C` gave an IC50 of 131 µM (DPP4; enzyme activity, inhibitor, absorbance; pH 8).
